Assays:
[1] = folding enthalpy; higher = less favourable; fluorescence melt of hairpins on a sequencing array, two-state fit; conditions: sodium 0.088 M
Outline: (§1)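 Melting temperature and folding enthalpy were derived from bootstrapped two-state fits. The fitted temperatures were raised by 9.35 °C to agree with UV melts, and four replicates were combined by inverse variance. The underlying data were Cy3 fluorescence images of library hairpins, with annealed Cy3 and quencher oligos, on a sequenced MiSeq flow cell in 50 mM Na-HEPES pH 8.0, 25 mM NaCl, taken in 2.5 °C steps up to 60 °C, normalised to pre-quench Cy3 and to control constructs.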

[2] = melting temperature; fluorescence melt of hairpins on a sequencing array, two-state fit, raised by 9.35 °C to match UV melts; conditions: sodium 0.088 M
Outline: as §1

Sequence | folding enthalpy [1] [kcal/mol] | Tm [2] [°C]
GAAGCGGGAAACCACTTC ((((.((....)).)))) | -32.1 | 41.8
GTATCTGGAAACGGATAC (((((.(....).))))) | -38 | 44.8
GCGGGGCGAAAGCACGGC ((.(.((....)).).)) | -15.7 | 65.2
GCGTGAAAACGC ((((....)))) | -32.6 | 58.5
GATCGATCCTCGATC ((((((...)))))) | -40.4 | 52.1
GCATCACGAAAGTGCTGC (((.(((....))).))) | -44 | 52.4
GAGAGCGAAAGCTATCTC ((((((....)))..))) | -22.4 | 51.2
GATAGCGAAAGCTTGATC ((((((....)))..))) | -8.2 | 25.1
GAGACAGGAAACTGTCCC (.(((((....))))).) | -13 | 39.4
GGGACCGAAAGGTTACCC ((((((....)))..))) | -17.6 | 47
GATCTCGTCGAGATC ((((((...)))))) | -31.1 | 55.7
GGCTTCCGAAAGGAGCC (((.(((....)))))) | -37.1 | 60
GCTTAAGGAAACTTGAGC (((.(((....))).))) | -31.5 | 38.9
GCGGGTTCCGC ((((...)))) | -25.4 | 57.2
GCGAAATTTCGC ((((....)))) | -42.6 | 51.7
GAAATCACGAAAGTGTTC (((..(((....)))))) | -9 | 20.8
GATCTATCGCTAGATC ((((((....)))))) | -15 | 39.8
GTGGCCGAAAGGCAACAC ((((((....)))..))) | -13.3 | 55.5
GTGGCGCCGAAAGGCCAC (((..(((....)))))) | -13.8 | 57.8
GCGGTGGGAAACCACCAC (.(((((....))))).) | -12.4 | 48.1
GGATTGCGAAAGCAGTCC (((.(((....))).))) | -38.5 | 60.2
GCGAAGGCGAAAGCCCGC (((..(((....)))))) | -18.2 | 59.5
GGGCCTCCGAAAGGACCC (((..(((....)))))) | -21.2 | 50.1
GCATCCGAAAGGACATGC ((((((....)))..))) | -23.1 | 43.3

Sequence | folding enthalpy [1] [kcal/mol] | Tm [2] [°C]
GCCTTGCGAAAGCGCGGC (((..((....))..))) | -18 | 57.1
GAGTTTGAAAAAACTC ((((((....)))))) | -32.2 | 50.8
GATCGTCACGACGATC ((((((....)))))) | -43.1 | 57.8
GCGTGGACACGC ((((....)))) | -25.5 | 62
GTTGCCGAAAGGCTGAAC ((((((....)))..))) | -9.17 | 31.4
GGAAGTGAAAACTTCC ((((((....)))))) | -37.3 | 56.4
GATCCAGACGTGGATC ((((((....)))))) | -45.1 | 53.2
GTTCCCGGAAACAGGAAC (((((.(....).))))) | -32.5 | 39.5
GATCGTATGACGATC ((((((...)))))) | -34 | 55.6
GATAGCGGAAACGCTATC (((((((....))))))) | -34.4 | 65.7
GGTTGCGGAAACGTAGCC ((.(.((....)).).)) | -27.3 | 40.2
GATTCCGGAAACGAAATC ((((.((....)).)))) | -31.6 | 34.3
GATAAGGGAAACCCTATC ((((.((....)).)))) | -15.6 | 30.6
GTTCGCCGAAAGGCCAAC (((.(((....))).))) | -15.3 | 39.4
GATCACCCATGTGATC ((((((....)))))) | -33.8 | 55.7
GCGACCCGTCGC ((((....)))) | -40.1 | 60.7
GTAGGTGGAAACACTTGC (.(.(((....))).).) | -14.3 | 31.7
GGCACACGAAAGTGGCC (((.(((....)))))) | -23.2 | 62.2
GTCCTCGAAAGAGCGGAC ((((((....)))..))) | -22.1 | 36.1
GAGCGGGGAAACCCGTTC ((.((((....)))).)) | -20.1 | 53
GAAAGCCGAAAGGCTTC (((.(((....)))))) | -9.06 | 50.2
GCTTGGGGAAACCCAAAC (.(((((....))))).) | -14.5 | 39.3
GATGGCCGAAAGGCGATC (((.(((....))).))) | -23.9 | 52.8
GCGTCGGGAAACCGATGC ((.((((....)))).)) | -34 | 65

Sequence | folding enthalpy [1] [kcal/mol] | Tm [2] [°C]
GATCTCGCCCGAGATC ((((((....)))))) | -39.2 | 56.2
GGCAGTCGAAAGACAGCC (((.(((....))).))) | -38.9 | 61.8
GCCAAGCGAAAGCTCAGC ((..(((....)))..)) | -13.6 | 37.3
GATCCGGGACGGATC ((((((...)))))) | -37.1 | 68.9
GCAGAAGGAAACTCCTGC ((((.((....)).)))) | -20.9 | 40.1
GATGTACCGAAAGGTATC (((..(((....)))))) | -14 | 32.2
GCGACGCGAAAGCCTAGC ((.(.((....)).).)) | -18.9 | 43.5
GTAAACGAAAGTTTTTAC ((((((....)))..))) | -12 | 24.9
GGTACAGGAAACTGTATC (.(((((....))))).) | -28.6 | 43.4
GTTACAGAAATGTAAC ((((((....)))))) | -33.4 | 46.1
GCGGAGGTCCGC ((((....)))) | -24.4 | 56.4
GGACACCGAAAGGTTTCC (((.(((....))).))) | -32.8 | 48.2
GATCAAAAACTTGATC ((((((....)))))) | -26.5 | 34.9
GACACTGGAAACAGTATC ((.((((....)))).)) | -17.6 | 30.4
GGAAGAGAAATCTTCC ((((((....)))))) | -24.1 | 47.7
GTAGTGGGAAACCACTAC (((((((....))))))) | -30.3 | 63.4
GATCTAGCAGTAGATC ((((((....)))))) | -31.2 | 43.2
GCGTTTGACGC ((((...)))) | -18.3 | 57.1
GAGCCCCGAAAGGGTCTC (((.(((....))).))) | -32.9 | 57.1
GATCCATCCATGGATC ((((((....)))))) | -43.4 | 55.8
GCACCAGGAAACTAGTGC ((((.((....)).)))) | -29.2 | 40.2
GGCAATACGAAAGTAGCC (((..(((....)))))) | -17.9 | 44.4
GTTTGCGAAAGCATTAAC ((((((....)))..))) | -12.2 | 27.3
GAAGCCGAAAGGCCTTTC ((((((....)))..))) | -9.88 | 35.9

Sequence | folding enthalpy [1] [kcal/mol] | Tm [2] [°C]
CGCGGAAGCTCCGCG ((((((...)))))) | -26.3 | 68.8
GTACCTGGAAACAGGTGC (.(((((....))))).) | -28.1 | 52.4
CGCACGGAAACGTGGCG ((((((....))).))) | -25.9 | 54.2
GTTTTCGGAAACGAAAGC (.(((((....))))).) | -25.9 | 44.4
GCTCTGCGAAAGCTAAGC (((..((....))..))) | -13.4 | 37.9
GGGTACGAAAGTATTCCC ((((((....)))..))) | -20.4 | 35.5
GGTCTCGAAAGAGCCACC ((((((....)))..))) | -14.8 | 43.3
GTCTACACGAAAGTGGAC (((..(((....)))))) | -14.1 | 37.2
GGGGCTCCGAAAGGACCC (((..(((....)))))) | -35.3 | 56.9
GATCGGTCGCCCGATC ((((((....)))))) | -54.5 | 57.4
GCGAGGTTTCGC ((((....)))) | -16 | 49.4
GCAACGCGAAAGCGGAGC ((..(((....)))..)) | -24.5 | 63.9
GTCCAGACGAAAGTCGAC (((..(((....)))))) | -11.1 | 36.9
GATCTGCTAGCAGATC ((((((....)))))) | -48.5 | 60.9
GTCCCAGGAAACTGGAAC ((.((((....)))).)) | -22 | 35.8
GTGCGCGAAAGCGGTCAC ((((((....)))..))) | -14.1 | 43.5
GATATTGGAAACAATATC (((((((....))))))) | -45.2 | 48.8
GTCACCGGAAACGGTAAC ((.((((....)))).)) | -16.6 | 38.4
GTGGTCGGAAACGACTGC (..((((....))))..) | -14.3 | 49.5
GGCGAGACGAAAGTCGCC (((..(((....)))))) | -13.8 | 59.4
GCTCTGCGAAAGCACTGC ((..(((....)))..)) | -10.7 | 31.6
